# ROMK mod: human ROMK K+ channel modulation, primary screen; 130,000 compounds, 2% hits; P48048; Tet-inducible ROMK, thallium flux fluorescence; actives lie on both sides; B-score at 10 µM; AID 1918;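 active means signal ratio slope over the read window, or its plate-corrected B-score, at least 3 SD from the plate mean, either direction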;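 further: B-score of the F/F0 ratio slope over 7 to 12 s after thallium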
# PMI act hi M6P: activators of human phosphomannose isomerase at near-saturating mannose 6-phosphate | activation factor at 20 µM | coupled PMI enzyme assay, resazurin fluorescence, 20 min; hits give high values; 1 = untreated enzyme, 0 = substrate-free blank | P34949 | 190,000 compounds, 0.34% hits;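 active means activation factor of 2 or more at 20 µM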
#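 Material: human phosphomannose isomerase with PGI, G6PDH, diaphorase coupling enzymes; amount: PMI at 15 ng/mL final; also added: Mannose-6-phosphate 1.0 mM (near-saturating) plus 0.22 mM NADP+; incubation: enzyme reaction with compound 20 min at room temperature; signal: resorufin fluorescence (Ex 544/Em 590 nm) from resazurin via diaphorase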
# ABCG2 block: inhibitors of human ABCG2 transporter, ABCB1 counter-screen. Q9UNQ0. IgMXP3 cells, JC-1 efflux, flow cytometry. inhibition, % at 6.6 µM. 190,000 compounds, 0.1% hits. AID 1325;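 active means inhibition above 80%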;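 further: 0% = DMSO and 100% = nicardipine control wells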
#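 Read-out basis: Efflux inhibition in percent versus controls | Test system: ABCG2 IgMXP3 and barcoded ABCB1 CCRF-Adr cell mix | Quantity: 3 million cells/mL in well | Schedule: 10 min at 25 °C | Control set: Nicardipine as high control, DMSO as low control | Reagent: JC-1 as fluorescent efflux pump substrate | Signal: Flow cytometry of retained JC-1 fluorescence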
# KCC2 mod: modulates chloride dependent transport by human KCC2; Q9H2X9; KCC2 cells, thallium flux FluoZin-2 fluorescence; B-score of Tl+ flux slope (higher = more flux/activation; lower = inhibition) at 10 µM; 190,000 compounds, 2.2% hits; AID 1456;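 active means thallium flux slope and its plate-corrected score both differing from the plate sample mean at a set confidence after two filtering rounds, in either direction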;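 further: slope of fluorescence scaled to starting intensity during 10 to 20 s after thallium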
# Target sequence (Q9H2X9 whole entry, looked up): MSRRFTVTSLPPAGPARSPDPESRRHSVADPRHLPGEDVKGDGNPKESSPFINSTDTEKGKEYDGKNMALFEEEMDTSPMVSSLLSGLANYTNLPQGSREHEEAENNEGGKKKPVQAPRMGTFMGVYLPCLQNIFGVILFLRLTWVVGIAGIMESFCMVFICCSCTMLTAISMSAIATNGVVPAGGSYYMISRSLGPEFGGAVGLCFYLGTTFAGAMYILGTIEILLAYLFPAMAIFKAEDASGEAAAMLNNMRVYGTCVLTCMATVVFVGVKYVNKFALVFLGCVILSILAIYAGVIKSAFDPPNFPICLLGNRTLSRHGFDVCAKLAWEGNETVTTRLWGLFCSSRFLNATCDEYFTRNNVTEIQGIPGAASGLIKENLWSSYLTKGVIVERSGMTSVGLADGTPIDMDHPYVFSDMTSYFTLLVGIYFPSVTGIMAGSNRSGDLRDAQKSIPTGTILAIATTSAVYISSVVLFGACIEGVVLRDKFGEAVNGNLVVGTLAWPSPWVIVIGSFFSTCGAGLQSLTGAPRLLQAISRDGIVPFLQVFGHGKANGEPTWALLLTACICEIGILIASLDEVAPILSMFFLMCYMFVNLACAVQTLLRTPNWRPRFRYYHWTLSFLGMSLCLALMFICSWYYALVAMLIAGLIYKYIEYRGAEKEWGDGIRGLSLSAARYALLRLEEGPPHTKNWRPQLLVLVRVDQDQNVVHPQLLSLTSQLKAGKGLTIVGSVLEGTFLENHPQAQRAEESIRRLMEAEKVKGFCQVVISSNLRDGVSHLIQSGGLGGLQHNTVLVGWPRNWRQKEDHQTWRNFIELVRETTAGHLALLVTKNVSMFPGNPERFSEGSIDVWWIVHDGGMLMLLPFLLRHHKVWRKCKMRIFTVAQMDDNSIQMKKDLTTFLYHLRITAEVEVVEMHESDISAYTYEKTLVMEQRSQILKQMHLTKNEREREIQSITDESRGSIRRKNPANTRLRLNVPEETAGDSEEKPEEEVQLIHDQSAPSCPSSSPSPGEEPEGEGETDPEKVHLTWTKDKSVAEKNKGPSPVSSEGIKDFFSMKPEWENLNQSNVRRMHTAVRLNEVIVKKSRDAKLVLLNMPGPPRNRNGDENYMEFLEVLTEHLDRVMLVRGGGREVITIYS
# ABCB1 block: blocks JC-1 efflux by human ABCB1 transporter. P08183. CCRF-Adr cells, flow cytometry. inhibition, % at 6.6 µM. 190,000 compounds, 0.067% hits. AID 1326; in the data active means inhibition above about 40%;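 further: 0% = vehicle and 100% = reference inhibitor; higher value means more JC-1 retained so stronger ABCB1 efflux block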
# PMI activator: phosphomannose isomerase (human) activation | purified human PMI, coupled resazurin fluorescence, 20 min; hits give high values; 1 = vehicle control, 0 substrate-free wells | P34949 | 190,000 compounds, 0.005% hits | AID 1214 | activation factor at 20 µM;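 active means activation factor of 2 or more at 20 µM, relative to plate controls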
# KCC2 secondary: confirmation of human KCC2 transport modulators; shares compounds with KCC2 mod; HEK293-KCC2, thallium flux, FluoZin2 fluorescence; hits give high values; normalised thallium flux (F/F0 slope) at 10 µM; 3,700 compounds, 15% hits; AID 1713;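 active means thallium flux slope above the same plate's solvent-only control mean plus 3 SD; inconclusive means the two replicate wells disagree; inactive means no significant difference from solvent-only control wells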
# KCC2 bumet counter: bumetanide-insensitive thallium flux in KCC2 cells with ouabain, counter-screen; shares compounds with KCC2 mod; HEK293-KCC2 + bumetanide/ouabain, thallium flux FluoZin2; hits give high values; normalized thallium flux at 10 µM; 3,700 compounds, 49% hits; AID 1714;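 active means thallium entry rate above the same plate's blocked-transporter control wells by more than 3 SD; inconclusive means the two repeat wells disagree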;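 further: raw slope of fluorescence over initial fluorescence between 10 and 20 s after thallium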
# KCC2 secondary2: confirmation of human KCC2 transport modulators | shares compounds with KCC2 mod | normalized thallium flux at 10 µM | HEK293-KCC2, thallium flux FluoZin2 fluorescence; actives lie on both sides; F/F0 rise rate, 10–20 s post-thallium | AID 1715 | 3,700 compounds, 23% hits;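 active means thallium flux slope more than 3 SD above or below the plate's solvent-only control mean, mostly below; inconclusive means the two repeat wells disagreed; inactive means no significant shift from solvent-only controls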;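 further: raw slope with 0.1% DMSO as baseline and bumetanide as block control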
# HEK293 Tl flux: counter-screen for KCC2 modulators: effect in parental HEK293 cells; thallium flux FluoZin2, ouabain; baseline-ratio fluorescence slope, 10–20 s after thallium; thallium flux rate (normalised fluorescence) at 10 µM; shares compounds with KCC2 mod; 3,700 compounds, 46% hits;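 active means thallium flux rate significantly above the same plate's solvent-only control wells, beyond their mean plus 3 SD; inconclusive means the two replicate wells gave conflicting results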
# KCC2 retest ouab: modulates human KCC2 on retest with ouabain; shares compounds with KCC2 mod; HEK293-KCC2, thallium flux FluoZin2 fluorescence; bidirectional: low = inhibitor, high = activator; raw Tl+ flux slope (below DMSO = inhibition, above = activation) at 10 µM; 3,700 compounds, 48% hits;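 active means thallium flux slope beyond 3 SD from same-plate DMSO control mean in most replicates, usually higher, sometimes lower; inconclusive means repeat tests gave conflicting results; inactive means no significant difference from controls in most replicates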;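 further: slope of initial-normalized fluorescence between seconds 10 and 20 after thallium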
# HEK counter2: parental HEK flux effect, counter-screen 2 | shares compounds with KCC2 mod | HEK293 parental, thallium flux FluoZin-2 fluorescence slope | thallium flux slope at 10 µM | 3,700 compounds, 33% hits;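 active means thallium flux slope above the same plate's solvent-control mean plus 3 SD in both duplicate wells; inconclusive means duplicate wells that disagreed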;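 further: run without ouabain in cells lacking the KCC2 cotransporter; slope of fluorescence scaled to its starting value between 10 and 20 s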
# An asterisk follows results filed as active; ? = inconclusive; · = not tested or not shown. In the library only some 3.3% were active in any assay of this set; here they are far more common.
SMILES,ROMK mod,PMI act hi M6P,ABCG2 block,KCC2 mod,ABCB1 block,PMI activator,KCC2 secondary,KCC2 bumet counter,KCC2 secondary2,HEK293 Tl flux,KCC2 retest ouab,HEK counter2
CCOC(=O)c1c2c([nH]c(=S)c1C#N)CCCC2,·,·,·,11*,·,·,0.011,0.011*,0.033,?,?,0.012
O=c1cc(O)sc2ccccc12,0.095,0.9,-9,-0.81,0,0.8,·,·,·,·,·,·
CCc1cc2ccc(OC)cc2nc1SCC(=O)NNC(=O)c1ccco1,0.41,0.9,8,17*,1,1.1,0.0081,0.018*,0.034,0.028*,0.025*,0.014*
O=C(Nc1ccccc1)Nc1cc([N+](=O)[O-])ccc1F,-1.7,0.9,11,0.23,1,0.9,·,·,·,·,·,·
CC(C)CC(NC(=O)c1ccccc1)C(=O)OCC(=O)Nc1ccc(S(N)(=O)=O)cc1 (centres undefined),-0.081,0.8,0,0.83,0,0.8,·,·,·,·,·,·
COc1ccc(-c2cc(C#N)nc(Cl)n2)cc1,-1.8,·,·,-2.1,·,·,·,·,·,·,·,·
O=C(O)CC/C(=C\c1ccc(Cl)c([N+](=O)[O-])c1)c1nc2ccccc2s1,-1.8,1,10,-7.1*,1,1,0.0072,0.0072,?,0.0058*,?,0.009
O=C(NC1CCN(Cc2ccccc2)C1)c1cc(COc2ccc(F)cc2F)on1 (centres undefined),-0.81,1.1,-4,·,-2,1,0.0064,0.0048,?,0.0074,0.019,0.0099
C=CCNC(=S)Nc1nc2c(cc1C(=O)OCC)COC(C)(C)C2,·,·,·,8.5*,·,·,0.0066,0.022*,0.035,0.02*,0.029*,0.021*
O=[N+]([O-])c1sccc1CS(=O)(=O)c1ccccc1,-0.12,·,·,-0.005,·,·,·,·,·,·,·,·
CCCCn1nnnc1SCC(=O)c1cc(Cl)ccc1OC,·,1,23,-1.3,7,1,·,·,·,·,·,·
Fc1ccc(-n2c(-c3ccc4ccccc4n3)n[nH]c2=S)cc1Cl,0.01,0.8,-6,26*,-2,0.8,0.0075,0.023*,0.042*,0.031*,0.04*,0.019*
COc1ccc(Cn2nnnc2C(CC(C)C)N2CCN(c3ccccc3)CC2)cc1 (centres undefined),0.25,0.9,2,·,1,1,0.0088,0.0041,0.033,0.0067,0.018,0.011
CCOC(=O)C1CCN(C(=O)Nc2ccc(OC)c(OC)c2)CC1,·,0.9,1,-1.6,0,0.9,·,·,·,·,·,·

# Source: PubChem
